# Assay results published in ChEMBL document CHEMBL3994633, “Exploration of phenylpropanoic acids as agonists of the free fatty acid receptor 4 (FFA4): Identification of an orally efficacious FFA4 agonist” (Bioorg Med Chem Lett, 2017).
# Numbering of substitutions follows the chain as printed.
# Key:
# [1] = target: T1, Free fatty acid receptor 2 (Homo sapiens) (UniProt O15552); assay: Agonist activity at human FFA2 receptor by FLIPR assay relative to control
# T1 sequence (whole entry): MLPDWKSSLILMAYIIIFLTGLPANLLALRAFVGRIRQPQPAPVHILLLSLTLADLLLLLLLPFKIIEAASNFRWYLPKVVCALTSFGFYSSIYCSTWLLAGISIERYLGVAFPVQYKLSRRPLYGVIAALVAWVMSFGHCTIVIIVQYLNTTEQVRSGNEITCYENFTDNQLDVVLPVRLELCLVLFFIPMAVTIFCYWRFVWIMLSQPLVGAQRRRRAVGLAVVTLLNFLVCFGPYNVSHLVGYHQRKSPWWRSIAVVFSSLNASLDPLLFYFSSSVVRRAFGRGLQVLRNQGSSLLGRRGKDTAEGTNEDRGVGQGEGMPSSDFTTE
# How it was run: (§1)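 Human FFA2 or FFA3 agonism tested in FLIPR-based full-curve functional assays. EC50 (nM) and max response (%) reported.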
# [2] = target: Free fatty acid receptor 1 (Rattus norvegicus, UniProt Q8K3T4); assay: Agonist activity at rat FFA1 receptor
# [3] = AUC in C57BL/6J mouse at 10 mg/kg, po; format: ADME, organism-based; conditions: in vivo
# How it was run: (§2)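 C57BL/6J mice (n = 2), single oral dose of 10 mg/kg given as a suspension in 0.5% HMPC: 0.1% Tween. Plasma Cmax and AUC (hr*ng/mL) measured; %F calculated against the IV leg.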
# [4] = target: T2, Free fatty acid receptor 4 (Rattus norvegicus, UniProt Q2AC31); assay: Agonist activity at rat FFA4 receptor
# T2 sequence (Q2AC31 whole entry): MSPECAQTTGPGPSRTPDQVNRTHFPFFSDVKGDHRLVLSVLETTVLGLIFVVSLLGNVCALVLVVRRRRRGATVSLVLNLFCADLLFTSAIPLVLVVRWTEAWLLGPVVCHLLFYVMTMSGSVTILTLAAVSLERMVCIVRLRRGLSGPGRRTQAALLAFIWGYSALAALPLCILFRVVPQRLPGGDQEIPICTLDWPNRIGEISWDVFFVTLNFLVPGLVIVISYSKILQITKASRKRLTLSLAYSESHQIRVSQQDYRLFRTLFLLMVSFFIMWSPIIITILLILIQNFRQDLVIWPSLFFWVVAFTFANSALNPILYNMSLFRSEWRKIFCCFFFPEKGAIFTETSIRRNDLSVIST
# [5] = target: T3, Free fatty acid receptor 4 (Rattus norvegicus) (UniProt Q2AC31); assay: Agonist activity at rat FFA4 receptor relative to control
# T3 sequence (whole entry): T2 sequence (Q2AC31 whole entry)
# Mus musculus [6] = assay: Antidiabetic activity in db/db mouse assessed as plasma glucose level at 100 mg/kg, po bid after 2 weeks (reference value: 276 mg/dl); format: functional
# How it was run: (§3)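 Fed db/db mice given vehicle or 100 mg/kg orally twice daily for 2 weeks. Blood glucose measured before treatment and after 1 and 2 weeks; HbA1c measured before and after 2 weeks.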
# [7] = target: T4, Free fatty acid receptor 2 (Homo sapiens, UniProt O15552); assay: Agonist activity at human FFA2 receptor by FLIPR assay; how it was run: as §1
# T4 sequence (O15552 whole entry): T1 sequence (whole entry)
# [8] = target: Free fatty acid receptor 1 (Mus musculus, UniProt Q76JU9); assay: Agonist activity at mouse FFA1 receptor
# [9] = target: T5, Free fatty acid receptor 1 (Homo sapiens, UniProt O14842); assay: Agonist activity at human FFA1 receptor expressed in human U2OS cells co-expressing Galpha16 assessed as calcium mobilization by Fluo-4 dye based FLIPR assay relative to GSK137647A; format: functional, cell-based
# How it was run: (§4)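 U2OS cells transiently expressing human FFA1 or FFA4. Agonism measured from a ten-point dose-response curve with FLIPR readout, giving EC50 (nM) and efficacy (% max response). Values are means of three experiments.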
# Mus musculus [10] = assay: Antidiabetic activity in db/db mouse assessed as reduction in HbA1c level at 100 mg/kg, po bid after 2 weeks relative to control; format: functional; parameters: scale not given: the % may be the effect or the level left; how it was run: as §3
# [11] = target: T6, Free fatty acid receptor 4 (Mus musculus, UniProt Q7TMA4); assay: Agonist activity at mouse FFA4 receptor
# T6 sequence (Q7TMA4 whole entry): T2 sequence (Q2AC31 whole entry) with R15H, P17L, L42V, V66A, V75A, S328N, E348D, I351V, T361S
# [12] = target: Free fatty acid receptor 1 (Mus musculus) (UniProt Q76JU9); assay: Agonist activity at mouse FFA1 receptor relative to control
# [13] = target: T5, Free fatty acid receptor 1; assay: Agonist activity at human FFA1 receptor expressed in human U2OS cells co-expressing Galpha16 assessed as calcium mobilization by Fluo-4 dye based FLIPR assay; format: functional, cell-based; conditions: read-out: EC50; how it was run: as §4
# [14] = AUC in C57BL/6J mouse at 4.2 mg/kg, iv; format: ADME, organism-based; conditions: in vivo
# How it was run: (§5)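 C57BL/6J mice (n = 2) dosed intravenously at 3 or 4.2 mg/kg. Clearance (mL/min/kg) and AUC (hr*ng/mL) derived from plasma concentrations.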
# [15] = target: T7, Free fatty acid receptor 4 (Homo sapiens) (UniProt Q5NUL3); assay: Agonist activity at human FFA4 receptor expressed in human U2OS cells co-expressing Galpha16 assessed as calcium mobilization by Fluo-4 dye based FLIPR assay relative to GSK137647A; format: functional, cell-based; how it was run: as §4
# T7 sequence (whole entry): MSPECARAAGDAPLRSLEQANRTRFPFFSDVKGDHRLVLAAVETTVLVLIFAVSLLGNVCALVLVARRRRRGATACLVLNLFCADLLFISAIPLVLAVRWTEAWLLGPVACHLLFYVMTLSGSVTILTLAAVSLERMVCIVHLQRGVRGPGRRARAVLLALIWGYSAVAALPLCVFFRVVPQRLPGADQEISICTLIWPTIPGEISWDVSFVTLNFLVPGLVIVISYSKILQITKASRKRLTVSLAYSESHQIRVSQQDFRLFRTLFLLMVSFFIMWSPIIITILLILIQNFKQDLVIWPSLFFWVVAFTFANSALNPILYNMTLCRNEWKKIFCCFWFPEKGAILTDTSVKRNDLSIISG
# [16] = target: T8, Free fatty acid receptor 4 (Homo sapiens, UniProt Q5NUL3); assay: Agonist activity at human FFA4 receptor expressed in human U2OS cells co-expressing Galpha16 assessed as calcium mobilization by Fluo-4 dye based FLIPR assay; format: functional, cell-based; how it was run: as §4
# T8 sequence (Q5NUL3 whole entry): T7 sequence (whole entry)
# Mus musculus [17] = species on record: Mus musculus; assay: Selectivity ratio of EC50 for mouse FFA1 receptor to EC50 for mouse FFA4 receptor
# [18] = Protein binding in human plasma; format: ADME, cell-free; conditions: read-out: PPB
# Rattus norvegicus [19] = assay: Antidiabetic activity in ZDF rat assessed as plasma glucose level at 10 mg/kg bid for 14 days (reference value: 192 mg/dl); format: functional
# [20] = target: T9, Free fatty acid receptor 4 (Mus musculus) (UniProt Q7TMA4); assay: Agonist activity at mouse FFA4 receptor relative to control
# T9 sequence (whole entry): T2 sequence (Q2AC31 whole entry) with R15H, P17L, L42V, V66A, V75A, S328N, E348D, I351V, T361S
# [21] = Half life in C57BL/6J mouse at 10 mg/kg, po; format: ADME, organism-based; conditions: in vivo
# Homo sapiens = species on record: Homo sapiens; assay: Selectivity ratio of EC50 for human FFA1 receptor expressed in human U2OS cells co-expressing Galpha16 to EC50 for human FFA4 receptor expressed in human U2OS cells co-expressing Galpha16; format: cell-based
# [22] = target: T10, Free fatty acid receptor 3 (Homo sapiens, UniProt O14843); assay: Agonist activity at human FFA3 receptor by FLIPR assay; how it was run: as §1
# T10 sequence (O14843 whole entry): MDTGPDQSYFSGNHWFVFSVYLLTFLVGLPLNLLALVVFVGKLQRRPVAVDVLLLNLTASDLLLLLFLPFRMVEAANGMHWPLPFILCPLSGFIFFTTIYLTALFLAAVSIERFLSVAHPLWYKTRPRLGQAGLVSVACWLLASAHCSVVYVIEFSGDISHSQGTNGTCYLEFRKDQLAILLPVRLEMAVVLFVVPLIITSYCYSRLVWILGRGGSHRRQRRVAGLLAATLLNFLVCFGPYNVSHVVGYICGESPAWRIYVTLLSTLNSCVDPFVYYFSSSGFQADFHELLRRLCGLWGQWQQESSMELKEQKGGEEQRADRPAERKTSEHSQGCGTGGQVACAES
# [23] = Oral bioavailability in C57BL/6J mouse at 10 mg/kg; format: ADME, organism-based; conditions: in vivo; how it was run: as §2
# [24] = Cmax in C57BL/6J mouse at 10 mg/kg, po; format: ADME, organism-based; parameters: dose 10 mg/kg, route oral; conditions: in vivo; how it was run: as §2
# [25] = Clearance in C57BL/6J mouse at 4.2 mg/kg, iv; format: ADME, organism-based; conditions: in vivo; how it was run: as §5
# Rattus norvegicus [26] = assay: Antidiabetic activity in ZDF rat assessed as plasma glucose level at 100 mg/kg bid for 14 days (reference value: 192 mg/dl); format: functional
# Rattus norvegicus [27] = species on record: Rattus norvegicus; assay: Selectivity ratio of EC50 for rat FFA1 receptor to EC50 for rat FFA4 receptor
# T5 sequence (O14842 whole entry): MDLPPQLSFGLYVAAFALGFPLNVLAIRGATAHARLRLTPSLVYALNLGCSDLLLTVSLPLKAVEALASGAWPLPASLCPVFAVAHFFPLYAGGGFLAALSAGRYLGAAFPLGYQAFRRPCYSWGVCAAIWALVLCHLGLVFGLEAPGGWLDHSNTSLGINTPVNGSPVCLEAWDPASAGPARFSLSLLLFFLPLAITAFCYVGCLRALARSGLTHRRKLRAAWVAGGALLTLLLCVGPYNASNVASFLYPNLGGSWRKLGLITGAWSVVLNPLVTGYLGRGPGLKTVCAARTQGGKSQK
# Chain of Free fatty acid receptor 1 (Mus musculus, UniProt Q76JU9) (Q76JU9 whole entry): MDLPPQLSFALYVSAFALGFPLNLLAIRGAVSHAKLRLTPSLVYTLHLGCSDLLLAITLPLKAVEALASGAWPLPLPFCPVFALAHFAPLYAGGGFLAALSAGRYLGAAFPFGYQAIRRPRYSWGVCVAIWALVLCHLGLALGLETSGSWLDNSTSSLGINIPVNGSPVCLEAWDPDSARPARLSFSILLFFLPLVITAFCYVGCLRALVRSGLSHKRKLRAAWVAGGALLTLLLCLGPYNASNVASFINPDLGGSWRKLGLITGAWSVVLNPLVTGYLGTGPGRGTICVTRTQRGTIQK
# Chain of Free fatty acid receptor 1 (Mus musculus) (Q76JU9 whole entry): as above
# Chain of Free fatty acid receptor 1 (Rattus norvegicus, UniProt Q8K3T4) (Q8K3T4 whole entry): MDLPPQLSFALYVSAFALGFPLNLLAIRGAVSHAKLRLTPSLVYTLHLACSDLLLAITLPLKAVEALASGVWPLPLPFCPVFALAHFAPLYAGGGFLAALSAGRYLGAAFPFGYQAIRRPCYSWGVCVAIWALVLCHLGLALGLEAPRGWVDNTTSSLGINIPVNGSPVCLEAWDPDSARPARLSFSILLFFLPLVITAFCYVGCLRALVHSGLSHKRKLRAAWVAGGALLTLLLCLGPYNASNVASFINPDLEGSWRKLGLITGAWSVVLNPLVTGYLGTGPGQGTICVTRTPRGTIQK
compound,measurement,setting,value
COc1ccc(C(F)(F)F)cc1COc1ccc(CCC(=O)O)cc1C,%max,[1],59%
same,EC50,[2],> 30 µM
same,AUC,[3],9440 ng·h/mL
same,EC50,[4],0.23 µM
same,%max,[5],110%
same,Activity,Mus musculus [6],106 mg/dL
same,EC50,[7],25.3 µM
same,EC50,[8],6.21 µM
same,%max,[9],105%
same,Activity,Mus musculus [10],1.6%
same,EC50,[11],0.07 µM
same,%max,[12],83%
same,EC50,[13],11.8 µM
same,AUC,[14],3620 ng·h/mL
same,%max,[15],124%
same,EC50,[16],0.299 µM
same,Ratio EC50,Mus musculus [17],> 85
same,fraction unbound,[18],0.001
same,Activity,Rattus norvegicus [19],151 mg/dL
same,%max,[20],108%
same,half-life,[21],1.7 h
same,Ratio EC50,Homo sapiens,40
same,EC50,[22],> 50 µM
same,bioavailability,[23],110%
same,Cmax,[24],6780 ng/mL
same,clearance,[25],20 mL/min/kg
same,Activity,Rattus norvegicus [26],139 mg/dL
same,Ratio EC50,Rattus norvegicus [27],> 85
